# Test results published in ChEMBL document CHEMBL2380272, “Biological evaluation of bisbenzaldehydes against four Mycobacterium species” (Eur J Med Chem, 2013).
# What was measured:
# [1] = Genotoxicity in human HepG2/C3A cells assessed as DNA fragmentation at 1 uM after 24 hrs by alkaline comet assay (reference value: 6.65%); assay type: toxicity, cell-based
# In short: (§1)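 Alkaline comet assay. C3A cells, 40,000/well, recovered overnight, then exposed 24 h at 37 °C, 5% CO2 to 0.1–10 µM final, diluted in DMEM + 10% FCS from 1 mM DMSO stock. Cells embedded in low-melting agarose, lysed 1 h, denatured 40 min at pH > 13, electrophoresed 20 min at 300 mA, about 17 °C. Gel red stain, % tail DNA scored by fluorescence microscopy. EMS 0.5 and 0.75 mM as positive control. Mann–Whitney U test.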
# [2] = Genotoxicity in human HepG2/C3A cells assessed as DNA fragmentation at 10 uM after 24 hrs by alkaline comet assay (reference value: 6.65%); assay type: toxicity, cell-based; in short: as §1
# [3] = Cytotoxicity against human HepG2/C3A cells assessed as cell viability at 60 uM after 24 hrs by neutral red uptake assay relative to control; assay type: cell-based; settings: read-out: Activity
# In short: (§2)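 C3A cells grown in DMEM + 10% FCS, 40 000 cells/well, recovered overnight at 37 °C, 5% CO2. Exposed 24 h to serial dilutions in DMEM + 10% FCS from 18 mM DMSO stocks, DMSO limited to 1%. Neutral red added for 3 h, cells washed, dye extracted with ethanol/acetic acid (50%/1%), OD read at 540 nm with 620 nm reference. Viability expressed as % of untreated cells.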
# [4] = Cytotoxicity against human HepG2/C3A cells assessed as cell viability at 120 uM after 24 hrs by neutral red uptake assay relative to control; assay type: cell-based; settings: read-out: Activity; in short: as §2
# [5] = Genotoxicity in human HepG2/C3A cells assessed as DNA fragmentation at 0.1 uM after 24 hrs by alkaline comet assay (reference value: 6.65%); assay type: toxicity, cell-based; in short: as §1
# [6] = test system: Mycobacterium avium subsp. paratuberculosis; assay: Antimycobacterial activity against Mycobacterium avium subsp. paratuberculosis ATCC 19698 assessed as growth inhibition after 6 days by luciferase reporter gene assay; assay type: functional; settings: ATCC 19698, 144 h
# In short: (§3)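 Mycobacteria carrying the pSMT1 luciferase reporter plasmid. Compounds came from 10 mM DMSO stocks and were serially diluted in 7H9 + 10% FCS. Thawed bacteria were filtered, recovered 1 h at 37 °C, then added at 50 000 RLU/mL. After 6 days of culture, light was read for 10 s after adding 1% n-decanal. Triplicates were run, and MIC50 was the concentration giving 50% growth inhibition.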
# [7] = test system: Mycobacterium tuberculosis; assay: Antimycobacterial activity against Mycobacterium tuberculosis H37Rv ATCC 27294 assessed as growth inhibition after 6 days by luciferase reporter gene assay; assay type: functional; settings: H37Rv ATCC 27294, 144 h; in short: as §3
# [8] = test system: Mycobacterium tuberculosis; assay: Antimycobacterial activity against Mycobacterium tuberculosis H37Rv infected in mouse J774.A1 cells at 1 MOI assessed as intracellular bacterial growth inhibition at 0.1 uM after 1 hr by luciferase reporter gene assay relative to control; assay type: functional; settings: J774.A1, 1 h, read-out: GI
# Salmonella typhimurium [9] = assay: Toxicity in recombinant Salmonella typhimurium TA104 expressing luxabcd genes under transcriptional control of constitutive pr1 promoter assessed as concentration required to reduce cell viability measured every 5 mins for 4 hrs by vitotox assay in absence of S9 fraction; assay type: organism-based; settings: salmonella enterica subsp. enterica serovar typhimurium
# In short: (§4)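 Cytox strain TA104 pr1 (constitutive promoter driving lux), run alongside the genox strain. Grown in poor LB at 36 °C for 16 h, diluted 125-fold and shaken 1 h, then diluted 10-fold, with or without aroclor-rat S9. Luminescence read at 30 °C every 5 min over 4 h; a drop in light signal indicates reduced viability. Top concentration 10 µM.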
# [10] = test system: Mycobacterium tuberculosis; assay: Antimycobacterial activity against Mycobacterium tuberculosis H37Rv ATCC 27294 assessed as growth inhibition at 0.1 uM after 6 days by luciferase reporter gene assay relative to control; assay type: functional; settings: H37Rv ATCC 27294, 144 h, read-out: GI
# In short: (§5)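 Luminescent M. tb H37Rv (hsp60-driven luciferase) in 7H9 + 10% FCS was seeded at 50 000 RLU/mL. Compounds were tested at 10, 1 and 0.1 µM from 10 mM DMSO stocks. After 6 days, luminescence was read with 1% n-decanal. Growth inhibition (%) was expressed against untreated culture, with triplicates.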
# [11] = Cytotoxicity against human HepG2/C3A cells assessed as cell viability at 180 uM after 24 hrs by neutral red uptake assay relative to control; assay type: cell-based; settings: read-out: Activity; in short: as §2
# [12] = test system: Mycobacterium tuberculosis; assay: Antimycobacterial activity against Mycobacterium tuberculosis H37Rv infected in mouse J774.A1 cells at 1 MOI assessed as intracellular bacterial growth inhibition at 1 uM after 1 hr by luciferase reporter gene assay relative to control; assay type: functional; settings: J774.A1, 1 h, read-out: GI
# Mycobacterium ulcerans = assay: Antimycobacterial activity against Mycobacterium ulcerans 1615 assessed as growth inhibition after 6 days by luciferase reporter gene assay; assay type: functional; settings: Mycobacterium ulcerans, 1615, 144 h
# In short: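 M. ulcerans 1615 carrying pSMT1 luciferase reporter plasmid, stock grown as surface pellicle on Sauton medium, cultured at 32 °C. Serial compound dilutions in 7H9 + 10% FCS from 10 mM DMSO stocks, tested in triplicate. Filtered bacteria added at 50 000 RLU/mL. After 6 days, wells collected and washed with PBS, 1% n-decanal in ethanol added, light read over 10 s. MIC50 = concentration giving 50% inhibition versus untreated.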
# [13] = Toxicity in recombinant Salmonella typhimurium TA104 expressing luxabcd genes under transcriptional control of constitutive pr1 promoter assessed as concentration required to reduce cell viability measured every 5 mins for 4 hrs by vitotox assay in presence of S9 fraction; assay type: organism-based; settings: salmonella enterica subsp. enterica serovar typhimurium; read-out: Activity; in short: as §4
# Salmonella typhimurium [14] = assay: Genotoxicity in recombinant Salmonella typhimurium TA104 expressing Vibrio fisheri luxabcd genes under transcriptional control of recN2-4 promoter assessed as concentration required to cause DNA damage measured every 5 mins for 4 hrs by vitotox assay in absence of S9 fraction; assay type: toxicity, organism-based; settings: salmonella enterica subsp. enterica serovar typhimurium
# In short: (§6)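 VITOTOX genox strain TA104 recN2-4 (recN promoter driving lux). Grown 16 h at 36 °C in poor LB, diluted 125-fold and shaken 1 h, then diluted 10-fold; rat aroclor S9 added for +S9 runs. Incubated at 30 °C with light read every 5 min for 4 h. Signal/noise = exposed over unexposed light. Highest concentration tested 10 µM.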
# [15] = Antimycobacterial activity against Mycobacterium avium subsp. avium ATCC 15769 assessed as growth inhibition after 6 days by luciferase reporter gene assay; assay type: functional; settings: ATCC 15769, 144 h; in short: as §3
# Salmonella typhimurium [16] = assay: Genotoxicity in recombinant Salmonella typhimurium TA104 expressing Vibrio fisheri luxabcd genes under transcriptional control of recN2-4 promoter assessed as concentration required to cause DNA damage measured every 5 mins for 4 hrs by vitotox assay in presence of S9 fraction; assay type: toxicity, organism-based; settings: salmonella enterica subsp. enterica serovar typhimurium, s9, 4 h; in short: as §6
# [17] = Selectivity index, ratio of NI50 for human HepG2/C3A cells to MIC50 for Mycobacterium tuberculosis H37Rv ATCC 27294; assay type: functional
# [18] = Genotoxicity in human HepG2/C3A cells assessed as DNA fragmentation at 3 uM after 24 hrs by alkaline comet assay (reference value: 6.65%); assay type: toxicity, cell-based; in short: as §1
# [19] = test system: Mycobacterium tuberculosis; assay: Antimycobacterial activity against Mycobacterium tuberculosis H37Rv ATCC 27294 assessed as growth inhibition at 10 uM after 6 days by luciferase reporter gene assay relative to control; assay type: functional; settings: H37Rv ATCC 27294, 144 h, read-out: GI; in short: as §5
# [20] = test system: Mycobacterium tuberculosis; assay: Antimycobacterial activity against Mycobacterium tuberculosis H37Rv ATCC 27294 assessed as growth inhibition at 1 uM after 6 days by luciferase reporter gene assay relative to control; assay type: functional; settings: H37Rv ATCC 27294, 144 h, read-out: GI; in short: as §5
# [21] = Potency index, ratio of MIC50 for Mycobacterium avium subsp. paratuberculosis ATCC 19698 to MIC50 for Mycobacterium bovis AN5; assay type: functional
# [22] = Genotoxicity in human HepG2/C3A cells assessed as DNA fragmentation at 0.3 uM after 24 hrs by alkaline comet assay (reference value: 6.65%); assay type: toxicity, cell-based; in short: as §1
# [23] = Potency index, ratio of MIC50 for Mycobacterium avium subsp. avium ATCC 15769 to MIC50 for Mycobacterium bovis AN5; assay type: functional
# [24] = test system: Mycobacterium tuberculosis; assay: Antimycobacterial activity against Mycobacterium tuberculosis H37Rv infected in mouse J774.A1 cells at 1 MOI assessed as intracellular bacterial growth inhibition at 10 uM after 1 hr by luciferase reporter gene assay relative to control; assay type: functional; settings: J774.A1, 1 h, read-out: GI
# [25] = Genotoxicity in human HepG2/C3A cells assessed as DNA fragmentation at 0.5 mM after 24 hrs by alkaline comet assay (reference value: 6.65%); assay type: toxicity, cell-based; settings: 500 µM
# [26] = Genotoxicity in human HepG2/C3A cells assessed as DNA fragmentation at 0.75 mM after 24 hrs by alkaline comet assay (reference value: 6.65%); assay type: toxicity, cell-based; settings: 750 µM
SMILES,"viability at 24 h, 60 µM [3] [%]","viability at 24 h, 120 µM [4] [%]",MIC50 [6] [µM],MIC50 [7] [µM],intracellular bacterial growth inhibition at 0.1 µM [8] [%],Activity (Salmonella typhimurium [9]) [µM],inhibition of growth at 0.1 µM [10] [%],"viability at 24 h, 180 µM [11] [%]",percent inhibition of intracellular bacterial growth at 1 µM [12] [%],MIC50 (Mycobacterium ulcerans) [µM],MCC at 4 h [13] [µM],Activity (Salmonella typhimurium [14]) [µM],MIC50 [15] [µM],Activity (Salmonella typhimurium [16]) [µM],Selectivity Index [17],inhibition of growth at 10 µM [19] [%],inhibition of growth at 1 µM [20] [%],Ratio [21],Ratio [23],intracellular bacterial growth inhibition at 10 µM [24] [%],also measured
O=Cc1ccc(OCCCCCCCCCCCCOc2ccc(C=O)cc2)cc1,101,89.9,4.75,0.52,13.5,> 10,26,68.1,53.1,8.21,> 10,> 10,5.01,> 10,>346.2,100,81,5,5,74,Activity [1]: 7.62%; Activity [2]: 6.97%; Activity [5]: 5.72%; Activity [18]: 7.44%; Activity [22]: 7.64%
CCOS(C)(=O)=O [METHANESULFONIC ACID ETHYL ESTER],,,,,,,,,,,,,,,,,,,,,Activity [25]: 63.44%; Activity [26]: 65.15%
O=Cc1ccc(OCCCCCCCCOc2ccc(C=O)cc2)cc1,97.9,95.3,5.83,0.85,0.6,> 10,13,69,42.9,> 10,> 10,> 10,5.36,> 10,>211.8,99,64,5,5,58.7,
O=Cc1ccc(OCCCCCCCCCCOc2ccc(C=O)cc2)cc1,97.7,96.6,5.45,0.77,11.1,> 10,20,72.8,39.6,> 10,> 10,> 10,5.61,> 10,>233.8,100,71,5,5,60.9,
